Reference: ChEMBL document CHEMBL1142704, “Design and biological evaluation of linear and cyclic phosphopeptide ligands of the N-terminal SH2 domain of protein tyrosine phosphatase SHP-1” (J Med Chem, 2005)
*1 amine or outer side, *2 acyl side, *3 side chain or, on linkers, in order; H or OH if unused. Where a SMILES comes first, the peptide text is derived from it. Bridges are numbered along the chain shown (N, C = ends). [ ]: non-standard residue; d: D form. X1 = O=C(CC[C@H](N[*:1])C(=O)[*:2])CN[*:3]; X4 = O=C([C@@H](N[*:1])C(O)c1ccccc1)[*:2]; X5 = O=C(CN[*:3])C[C@H](N[*:1])C(=O)[*:2]; pY = N[C@@H](Cc1ccc(OP(=O)(O)O)cc1)C(=O)O; hPhe = N[C@@H](CCc1ccccc1)C(=O)O; Tic = O=C(O)[C@@H]1Cc2ccccc2CN1; Nle = CCCC[C@H](N)C(=O)O; CO = O=C([*:1])[*:2]

Tests used:
[1] = target: T1, Tyrosine-protein phosphatase non-receptor type 6 (Homo sapiens, UniProt P29350); test: Dissociation constant for the interaction with the GST-N-SH2 domain of SHP-1; nb is no binding
How it was run: (§1)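 SPR at room temperature in 10 mM Hepes pH 7.4, 150 mM NaCl, 3.4 mM EDTA, 0.005% Tween20. Biotinylated peptides captured on the chip to 20-40 RU. FPLC-purified GST-SHP-1 N-SH2 was injected 5 min at 30 µL/min, then dissociation was followed. Blank flow cell subtracted. Equilibrium RU vs domain concentration was fit to a one-site hyperbola for Kd.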

[2] = target: T1, Tyrosine-protein phosphatase non-receptor type 6; test: Concentration required to stimulate SHP-1 enzymatic activity by 50%; not active
How it was run: (§2)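 SHP-1 activity on p-nitrophenyl phosphate (10 mM) in 50 mM Hepes pH 7.4, 50 mM NaCl, 1 mM EDTA, 1 mM TCEP with 0-500 µM peptide. Enzyme (0.5 µg) added last, 30 min at room temperature, stopped with 1 M NaOH, A405 read. Activity relative to no-peptide enzyme. Duplicates, mean of three independent experiments. Not active: maximal activity ≤0.4 relative to Ros pY2267.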

[3] = target: T1, Tyrosine-protein phosphatase non-receptor type 6; test: Dissociation constant for the interaction with the GST-N-SH2 domain of SHP-1; how it was run: as §1
[4] = target: T1, Tyrosine-protein phosphatase non-receptor type 6; test: Concentration required to stimulate SHP-1 enzymatic activity by 50%; how it was run: as §2

T1 sequence (P29350 whole entry, the tested form may be a part): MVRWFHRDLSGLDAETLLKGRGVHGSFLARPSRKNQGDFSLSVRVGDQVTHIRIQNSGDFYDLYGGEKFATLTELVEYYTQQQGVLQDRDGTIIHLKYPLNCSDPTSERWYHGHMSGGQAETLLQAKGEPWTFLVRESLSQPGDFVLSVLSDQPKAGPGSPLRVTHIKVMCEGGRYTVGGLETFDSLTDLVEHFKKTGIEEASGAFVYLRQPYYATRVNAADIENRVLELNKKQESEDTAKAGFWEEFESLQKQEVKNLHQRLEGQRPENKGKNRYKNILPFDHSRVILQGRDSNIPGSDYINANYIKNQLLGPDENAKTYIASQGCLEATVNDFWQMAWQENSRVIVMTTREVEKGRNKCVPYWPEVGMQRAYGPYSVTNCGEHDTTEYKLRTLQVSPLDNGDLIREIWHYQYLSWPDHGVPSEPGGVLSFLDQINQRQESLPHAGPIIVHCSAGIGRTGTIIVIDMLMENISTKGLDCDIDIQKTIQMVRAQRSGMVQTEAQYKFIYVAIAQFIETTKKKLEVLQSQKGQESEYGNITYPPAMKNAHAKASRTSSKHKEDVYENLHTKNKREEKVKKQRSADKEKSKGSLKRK

Kd [1] | EC50 [2] | Kd [3] | EC50 [4] | EC50 ([4]; read-out: EC50) | Compound
Not Active | Not Active | – | – | – | CSCC[C@@H]1NC(=O)[C@H](Cc2ccc(OP(=O)(O)O)cc2)NC(=O)[C@@H](NC(=O)[C@H](CC(C)C)NC(=O)CNC(=O)[C@@H](N)CCC(=O)O)CCCCNC(=O)CC[C@@H](C(=O)N[C@@H](CC(C)C)C(=O)O)NC1=O (H-EGLK[pY]MEL-OH; lactam 4-7)
– | – | 210 nM | Not Active | – | CSCC[C@@H]1NC(=O)[C@H](Cc2ccc(OP(=O)(O)O)cc2)NC(=O)[C@@H](NC(=O)[C@H](CC(C)C)NC(=O)CNC(=O)[C@@H](N)CCC(=O)O)CCCCNC(=O)NCC(=O)CC[C@@H](C(=O)N[C@@H](CC(C)C)C(=O)O)NC1=O (H-EGLK[pY]M[X1]L-OH; linker 4-7 via CO)
– | Not Active | 110 nM | – | – | CSCC[C@@H]1NC(=O)[C@H](Cc2ccc(OP(=O)(O)O)cc2)NC(=O)[C@@H](NC(=O)[C@H](CC(C)C)NC(=O)CNC(=O)[C@@H](N)CCC(=O)O)CCCCNC(=O)NCC(=O)C[C@@H](C(=O)N[C@@H](CC(C)C)C(=O)O)NC1=O (H-EGLK[pY]M[X5]L-OH; linker 4-7 via CO)
– | – | 690 nM | – | 70000 nM | CC(C)C[C@H](NC(=O)[C@@H](NC(=O)[C@H](Cc1ccccc1)NC(=O)[C@H](Cc1ccc(OP(=O)(O)O)cc1)NC(=O)[C@H](CC(N)=O)NC(=O)[C@H](CC(C)C)NC(=O)CNC(=O)[C@@H](N)CCC(=O)O)C(C)C)C(N)=O (H-EGLN[pY]FVL-NH2)
– | – | 1000 nM | – | 140000 nM | CSCC[C@H](NC(=O)[C@H](Cc1ccc(OP(=O)(O)O)cc1)NC(=O)[C@H](CC(N)=O)NC(=O)[C@H](CC(C)C)NC(=O)CNC(=O)[C@@H](N)CCC(=O)O)C(=O)N[C@H](C(=O)N[C@@H](Cc1ccccc1)C(N)=O)C(C)C (H-EGLN[pY]MVF-NH2)
– | – | 1440 nM | – | 160000 nM | CSCC[C@H](NC(=O)[C@H](Cc1ccc(OP(=O)(O)O)cc1)NC(=O)[C@H](CC(N)=O)NC(=O)[C@H](CC(C)C)NC(=O)CNC(=O)[C@@H](N)CCC(=O)O)C(=O)N[C@H](C(=O)N[C@@H](CC(C)C)C(N)=O)C(C)C (H-EGLN[pY]MVL-NH2)
– | – | 290 nM | – | 85000 nM | CSCC[C@H](NC(=O)[C@H](Cc1ccc(OP(=O)(O)O)cc1)NC(=O)[C@H](CC(N)=O)NC(=O)[C@H](CC(C)C)NC(=O)CNC(=O)[C@@H](N)CCC(=O)O)C(=O)N[C@H](C(=O)N[C@H](C(N)=O)C(O)c1ccccc1)C(C)C (stereo partly specified) (H-EGLN[pY]MV[X4]-NH2)
– | – | 230 nM | – | 60000 nM | CCCC[C@H](NC(=O)[C@H](Cc1ccc(OP(=O)(O)O)cc1)NC(=O)[C@H](CC(N)=O)NC(=O)[C@H](CC(C)C)NC(=O)CNC(=O)[C@@H](N)CCC(=O)O)C(=O)N[C@H](C(=O)N[C@@H](Cc1ccccc1)C(N)=O)C(C)C (H-EGLN[pY][Nle]VF-NH2)
Not Active | Not Active | – | – | – | CC[C@H](C)[C@H](NC(=O)[C@@H]1Cc2ccccc2CN1C(=O)[C@H](Cc1ccc(OP(=O)(O)O)cc1)NC(=O)[C@H](CC(N)=O)NC(=O)[C@H](CC(C)C)NC(=O)CNC(=O)[C@@H](N)CCC(=O)O)C(=O)N1Cc2ccccc2C[C@H]1C(N)=O (H-EGLN[pY][Tic]I[Tic]-NH2)
– | – | 1080 nM | – | 220000 nM | CC(C)C[C@H](NC(=O)[C@@H](NC(=O)[C@@H](NC(=O)[C@H](Cc1ccc(OP(=O)(O)O)cc1)NC(=O)[C@H](CC(N)=O)NC(=O)[C@H](CC(C)C)NC(=O)CNC(=O)[C@@H](N)CCC(=O)O)C(O)c1ccccc1)C(C)C)C(N)=O (stereo partly specified) (H-EGLN[pY][X4]VL-NH2)
– | – | 900 nM | – | 140000 nM | CC(C)C[C@H](NC(=O)[C@@H](NC(=O)[C@H](CCc1ccccc1)NC(=O)[C@H](Cc1ccc(OP(=O)(O)O)cc1)NC(=O)[C@H](CC(N)=O)NC(=O)[C@H](CC(C)C)NC(=O)CNC(=O)[C@@H](N)CCC(=O)O)C(C)C)C(N)=O (H-EGLN[pY][hPhe]VL-NH2)
– | – | 240 nM | – | 50000 nM | CC(C)C[C@H](NC(=O)[C@@H](NC(=O)[C@@H](NC(=O)[C@H](Cc1ccc(OP(=O)(O)O)cc1)NC(=O)[C@H](CC(N)=O)NC(=O)[C@H](CC(C)C)NC(=O)CNC(=O)[C@@H](N)CCC(=O)O)C(C)c1ccccc1)C(C)C)C(N)=O (stereo in doubt; 5a)
– | – | 160 nM | – | 220000 nM | CC(C)C[C@H](NC(=O)[C@@H](NC(=O)[C@@H](NC(=O)[C@H](Cc1ccc(OP(=O)(O)O)cc1)NC(=O)[C@H](CC(N)=O)NC(=O)[C@H](CC(C)C)NC(=O)CNC(=O)[C@@H](N)CCC(=O)O)C(C)c1ccccc1)C(C)C)C(N)=O (stereo in doubt; 5b)
